≈ marks a conversion by molar mass, not a printed value.
What was measured:
Format in all cases: functional
Staphylococcus aureus = assay: Antimicrobial activity against Staphylococcus aureus CMCC 26112 after 24 hrs by broth microdilution method; settings: CMCC 26112, 24 h
In short: (§1)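 Broth microdilution in Mueller-Hinton broth. Compounds tested across a doubling-dilution series, with cefoperazone as the positive control. Plates incubated 24 h at 37 °C. MIC taken as the lowest concentration showing no visible bacterial growth.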

Micrococcus luteus = assay: Antimicrobial activity against Sarcina lutea CMCC 28001 after 24 hrs by broth microdilution method; settings: CMCC 28001, 24 h; in short: as §1
Klebsiella pneumoniae = assay: Antimicrobial activity against Klebsiella pneumoniae CMCC 46117 after 24 hrs by broth microdilution method; settings: CMCC 46117, 24 h; in short: as §1

Row | SMILES | MIC (Staphylococcus aureus) | MIC (Micrococcus luteus) | MIC (Klebsiella pneumoniae)
1 | CCCC[C@H](CC(=O)NO)C(=O)N[C@H](c1nc2cc(C(=O)Nc3ccc(OC)cc3)ccc2[nH]1)C(C)C | 32 µg/mL (≈ 62.8 µM) | 16 µg/mL (≈ 31.4 µM) | 16 µg/mL (≈ 31.4 µM)
2 | CCCC[C@H](CC(=O)NO)C(=O)N[C@H](c1nc2cc(C(=O)NC3CCCCC3)ccc2[nH]1)C(C)C | 64 µg/mL (≈ 132 µM) | 64 µg/mL (≈ 132 µM) | 32 µg/mL (≈ 65.9 µM)
3 | CCCC[C@H](CC(=O)NO)C(=O)N[C@H](c1nc2cc(C(=O)N3CCCCC3)ccc2[nH]1)C(C)C | > 64 µg/mL | > 64 µg/mL | 8 µg/mL (≈ 17 µM)

Stronger by MIC (Staphylococcus aureus), values ahead:

Row | MIC (Staphylococcus aureus) | MIC (Micrococcus luteus) | MIC (Klebsiella pneumoniae) | SMILES
4 | 16 µg/mL (≈ 33.8 µM) | 16 µg/mL (≈ 33.8 µM) | 8 µg/mL (≈ 16.9 µM) | CCCC[C@H](CC(=O)NO)C(=O)N[C@H](c1nc2cc(C(=O)N3CCOCC3)ccc2[nH]1)C(C)C
5 | 8 µg/mL (≈ 21.4 µM) | 8 µg/mL (≈ 21.4 µM) | 4 µg/mL (≈ 10.7 µM) | CCCC[C@H](CC(=O)NO)C(=O)N[C@H](c1nc2cc(C)ccc2[nH]1)C(C)C
6 | 2 µg/mL (≈ 5.55 µM) | 4 µg/mL (≈ 11.1 µM) | 0.5 µg/mL (≈ 1.39 µM) | CCCC[C@H](CC(=O)NO)C(=O)N[C@H](c1nc2ccccc2[nH]1)C(C)C
7 | 0.25 µg/mL (≈ 0.387 µM) | 0.25 µg/mL (≈ 0.387 µM) | 0.25 µg/mL (≈ 0.387 µM) | CCN1CCN(C(=O)N[C@@H](C(=O)N[C@@H]2C(=O)N3C(C(=O)O)=C(CSc4nnnn4C)CS[C@H]23)c2ccc(O)cc2)C(=O)C1=O [CEFOPERAZONE]
8 | 8 µg/mL (≈ 20.5 µM) | 8 µg/mL (≈ 20.5 µM) | 8 µg/mL (≈ 20.5 µM) | CCCC[C@H](CC(=O)NO)C(=O)N[C@H](c1nc2cc(OC)ccc2[nH]1)C(C)C

Reference: ChEMBL document CHEMBL1137688, “Design, synthesis and antibacterial activity of novel actinonin derivatives containing benzimidazole heterocycles” (2009)
